Compound activity deposited in PubChem by several laboratories.
S1P3 antagonist = S1P3 (human) receptor antagonism | Q99500 | CHO S1P3 NFAT-BLA reporter, FRET fluorescence, antagonist mode | inhibition, % at 4.98 µM | hit rate 0.27% among 170,000 | AID 485;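 active = inhibition above the plate cutoff, the mean inhibition of test wells on that plate plus 3 SD, cut at about 28% in these data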;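 also: cells challenged with S1P at its EC80 of 0.8 µM; blue over green emission ratio from cleaved BLA substrate after 4 h stimulation; 0% = S1P-stimulated wells and 100% = unstimulated DMSO-only wells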
S1P4 ag = agonists of human S1P4 receptor | O95977 | S1P4-expressing cell line, agonist reporter assay | hit rate 0.35% among 220,000 | activation, % at 4.98 µM; in the data active = activation above about 11%;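 also: 0% = DMSO vehicle and 100% = reference agonist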
Target sequence (O95977 whole entry, looked up): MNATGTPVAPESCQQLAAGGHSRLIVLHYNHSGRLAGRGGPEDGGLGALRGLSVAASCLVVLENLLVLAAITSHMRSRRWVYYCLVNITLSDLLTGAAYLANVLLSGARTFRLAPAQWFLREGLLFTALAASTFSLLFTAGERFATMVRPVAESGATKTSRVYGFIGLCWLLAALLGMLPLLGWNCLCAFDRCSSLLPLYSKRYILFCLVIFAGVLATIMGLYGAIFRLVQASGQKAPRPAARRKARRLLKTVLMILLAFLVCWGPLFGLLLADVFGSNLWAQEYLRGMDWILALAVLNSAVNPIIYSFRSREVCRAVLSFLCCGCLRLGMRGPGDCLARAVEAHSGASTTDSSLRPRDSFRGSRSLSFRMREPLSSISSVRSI
MDM2 E3 inh = Mdm2 E3 ligase (human) inhibition; cell-based MDM2 ubiquitination luciferase reporter, 2 h; 0 = plate control, 100 = twice control, blank-subtracted; Q00987; signal enhancement, % at 5 µM; hit rate 0.11% among 210,000;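 active = signal enhancement of 30% or more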;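 also: luminescence tracks abundance of the self-degrading MDM2-luciferase fusion protein; higher signal means inhibition of MDM2 E3 ligase activity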
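test system = mammalian cells stably expressing self-ubiquitinating, self-degrading MDM2 E3–luciferase fusion | quantity = 2000 cells/well | incubation = cell settling 4 h, compound treatment 2 h, both 37 °C | signal = luminescence with SteadyLite reagent, 15 min at room temperature | evaluation = % enhancement relative to plate controls after blank subtraction | benchmarks = plate controls and plate blanks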
Lmaj promast = inhibitors of Leishmania major promastigote growth | Leishmania major promastigotes, resazurin fluorescence viability | hit rate 9% among 200,000 | AID 1063 | inhibition, % at 10 µM; in the data active = inhibition above about 50%;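 also: promastigotes grown with compound for 44 hours at 28 °C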
S1P4 antagonist = human S1P4 receptor antagonism; O95977; S1P4-expressing cells, antagonist mode, reporter read-out; inhibition, % at 4.98 µM; hit rate 0.26% among 220,000; AID 1510; in the data active = inhibition above about 29%;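 also: 0% = wells stimulated with agonist and 100% = vehicle wells without agonist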
S1P4 agonist cf = human S1P4 agonism, confirmation; S1P4 agonist cell-based reporter assay; activation, % at 4.98 µM; AID 1523; shares compounds with S1P4 ag; hit rate 7% among 740; in the data active = activation above about 12%;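 also: 0% = vehicle and 100% = full reference agonist response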
S1P1 agonist = counter-screen for S1P4 agonists: agonists of human S1P1; shares compounds with S1P4 ag; activation, % at 4.98 µM; hit rate 4% among 740; S1P1 agonist cell-based assay, activation; in the data active = activation above about 21%;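 also: 0% = vehicle wells and 100% = reference agonist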
* = called active by the depositor. The sample as a whole holds a higher share of hits than the screen did.

For O=c1c2[nH]c3ccccc3c2ncn1CCC1=CCCCC1 the results were S1P3 antagonist 11.7, S1P4 ag 17.1*, MDM2 E3 inh -6.7, Lmaj promast 4.2, S1P4 antagonist -9.3, S1P4 agonist cf -1.5 and S1P1 agonist -1.9.
Screening O=C(COC(=O)c1cc(-c2cccs2)nc2ccccc12)NC1CCS(=O)(=O)C1 (configuration not stated) returned S1P3 antagonist -16.1, S1P4 ag -1.0, MDM2 E3 inh -9.2, Lmaj promast -4.5 and S1P4 antagonist -6.4.
`COc1cc(C#N)c(NC(=S)N2CCOCC2)cc1OC` gave S1P3 antagonist -18.9, S1P4 ag 24.3*, MDM2 E3 inh -21.7, Lmaj promast -13.3, S1P4 antagonist -2.8, S1P4 agonist cf -2.1 and S1P1 agonist -7.4.
For Clc1ccc(C2=NN(c3ccccc3)C(c3ccco3)C2)cc1 (configuration not stated) the results were S1P3 antagonist -17.8, S1P4 ag 20.4*, MDM2 E3 inh -17.7, S1P4 antagonist -19.6, S1P4 agonist cf 14.2* and S1P1 agonist 30.3*.
O=C(COC(=O)CCc1nc2ccccc2s1)NC(=O)NCc1ccco1 was read as S1P3 antagonist -4.4, S1P4 ag 17.3*, MDM2 E3 inh -29.5, Lmaj promast 3.9, S1P4 antagonist 0.7, S1P4 agonist cf -1.1 and S1P1 agonist -3.2.
`Cc1cc(C)cc(NC(=O)C(Nc2ccccc2)c2ccccc2)c1` (configuration not stated) gave S1P3 antagonist 10.8, S1P4 ag -0.7, MDM2 E3 inh 2.2, Lmaj promast 28.0 and S1P4 antagonist -22.7.
`C=CCN1C(=O)C(CC(=O)Nc2ccccc2)N(Cc2ccccn2)C1=S` (configuration not stated) gave S1P3 antagonist -2.8, S1P4 ag -0.6, MDM2 E3 inh -2.4, Lmaj promast -2.5 and S1P4 antagonist -2.2.
CC(OC(=O)c1ccc2c(=O)n3c(nc2c1)CCCCC3)C(=O)Nc1ncc(Cl)cc1Cl (configuration not stated) was read as S1P3 antagonist 3.0, S1P4 ag 11.4*, MDM2 E3 inh -8.0, Lmaj promast -2.4, S1P4 antagonist -30.7, S1P4 agonist cf -3.0 and S1P1 agonist 2.8.
`O=C(Cn1nnc2ccccc2c1=O)N1CCOCC1` gave S1P3 antagonist -18.5, S1P4 ag 1.2, MDM2 E3 inh -1.7, Lmaj promast -8.2 and S1P4 antagonist 0.8.
Screening CC(C)(C)Nc1nc(Cl)nc(NC(C)(C)C)n1 returned S1P3 antagonist 11.4, S1P4 ag 0.1, MDM2 E3 inh 2.6, Lmaj promast 21.1 and S1P4 antagonist -15.5.
`CC(C)(C)c1ccc(C(=O)N2CCC(C(=O)NCc3ccncc3)CC2)cc1` gave S1P3 antagonist -10.1, S1P4 ag 16.4*, MDM2 E3 inh -13.7, Lmaj promast -1.8, S1P4 antagonist -7.6, S1P4 agonist cf -0.5 and S1P1 agonist -1.0.
For Cc1noc(C)c1-c1nc(CSc2ccccc2)no1 the results were S1P3 antagonist 1.7, S1P4 ag -0.6, MDM2 E3 inh -7.5 and S1P4 antagonist -10.1.
`COc1ccc(C(=O)N[C@H](C(=O)OCc2cc(=O)oc3cc(C)ccc23)C(C)C)cc1` gave S1P3 antagonist 0.1, S1P4 ag 1.3, MDM2 E3 inh 3.8, Lmaj promast 14.6 and S1P4 antagonist -20.1.
`Cn1c(SCC(=O)O)nnc1-c1ccc2ncccc2c1` gave S1P3 antagonist 4.2, S1P4 ag 116.7*, MDM2 E3 inh -9.4, S1P4 antagonist -7.0, S1P4 agonist cf -0.3 and S1P1 agonist -5.9.
`CCc1ccc2c(c1)/C(=N/OC)C(=O)N2` gave S1P3 antagonist -7.9, S1P4 ag 60.4*, MDM2 E3 inh -0.7, Lmaj promast -0.5, S1P4 antagonist -5.4, S1P4 agonist cf -1.6 and S1P1 agonist 16.1.
Cc1ccc(CNC(=O)c2cnccn2)cc1 was read as S1P3 antagonist 4.2, S1P4 ag 0.2, MDM2 E3 inh 8.1, Lmaj promast -8.1 and S1P4 antagonist -18.5.
CN(c1ccc(C(=O)Nc2ccc(Cl)cn2)cc1)S(=O)(=O)c1ccccc1 was read as S1P3 antagonist -6.2, S1P4 ag 0.9, MDM2 E3 inh -13.1, Lmaj promast 5.2 and S1P4 antagonist -14.5.
O=[N+]([O-])c1cc(C(F)(F)F)cc([N+](=O)[O-])c1N1CCCNCC1 was read as S1P3 antagonist 11.5, S1P4 ag 0.0, MDM2 E3 inh -2.4, Lmaj promast 3.2 and S1P4 antagonist -11.3.
